According to ChEMBL document CHEMBL1938337, “Discovery of novel, potent, and selective inhibitors of 3-phosphoinositide-dependent kinase (PDK1)” (J Med Chem, 2011):

How the values were obtained:
[1] = biological target: MAP kinase-activated protein kinase 2 (Homo sapiens) (UniProt P49137); experiment: Inhibition of MAPKAPK2 at 1 uM
[2] = biological target: T1, 3-phosphoinositide-dependent protein kinase 1 (Homo sapiens, UniProt O15530); experiment: Inhibition of PDK1-mediated AKT1 phosphorylation at T308 in human H460 cells after 2 hrs by ELISA; assay type: cell-based
T1 sequence (O15530 whole entry): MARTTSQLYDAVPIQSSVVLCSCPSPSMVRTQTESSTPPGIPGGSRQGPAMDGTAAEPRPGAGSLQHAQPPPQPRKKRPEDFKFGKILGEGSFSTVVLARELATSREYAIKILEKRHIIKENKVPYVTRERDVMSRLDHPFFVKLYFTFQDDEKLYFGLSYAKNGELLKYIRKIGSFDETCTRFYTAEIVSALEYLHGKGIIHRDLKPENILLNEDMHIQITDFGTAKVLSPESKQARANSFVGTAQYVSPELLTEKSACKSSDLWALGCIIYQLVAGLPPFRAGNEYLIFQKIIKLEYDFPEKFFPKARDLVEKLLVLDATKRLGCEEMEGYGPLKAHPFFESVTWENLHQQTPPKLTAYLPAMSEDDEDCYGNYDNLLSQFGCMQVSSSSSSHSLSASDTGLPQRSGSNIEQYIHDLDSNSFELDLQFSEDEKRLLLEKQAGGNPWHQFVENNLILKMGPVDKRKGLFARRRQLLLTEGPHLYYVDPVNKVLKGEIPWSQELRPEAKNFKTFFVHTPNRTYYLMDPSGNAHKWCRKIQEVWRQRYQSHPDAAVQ
Outline: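 Cells seeded at 50,000 per well and left to adhere overnight. Inhibitor was added as a 3-fold serial dilution from 0.0169 nM to 10 μM for 2 h, then cells were lysed. Lysates were tested in a commercial pAKT-T308 sandwich ELISA per the kit protocol. IC50 from duplicates, each run repeated at least twice.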

[3] = Clearance in human liver microsomes; assay type: ADME, Microsome; conditions: read-out: CLH
[4] = biological target: T1, 3-phosphoinositide-dependent protein kinase 1; experiment: Inhibition of recombinant human His-tagged PDK1 catalytic domain using Ac-Sox-PKTFCGTPEYLAPEVRREPRILSEEEQEMFRDFDYIAD-NH2 as substrate by fluorescence-based spectrophotometry
[5] = Inhibition of recombinant GST-tagged P70S6K using 5FAM-KRSRTRTDSYSAGQ-COOH as substrate by fluorescence based assay
Outline: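 GST-tagged P70S6K (a.a. 1-421) at 5 nM, 50 μM ATP, 5 μM 5FAM-peptide. Product separated from substrate by charge (electrophoretic mobility shift, −2500/−500 V). Duplicates, nonlinear regression fit.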

[6] = Passive permeability in canine kidney cells; assay type: ADME, cell-based, Canis lupus familiaris; conditions: dog; read-out: permeability
[7] = biological target: Serine/threonine-protein kinase PAK 4 (Homo sapiens) (UniProt O96013); experiment: Inhibition of PAK4 at 1 uM
Chain of Serine/threonine-protein kinase PAK 4 (Homo sapiens) (O96013 whole entry, looked up): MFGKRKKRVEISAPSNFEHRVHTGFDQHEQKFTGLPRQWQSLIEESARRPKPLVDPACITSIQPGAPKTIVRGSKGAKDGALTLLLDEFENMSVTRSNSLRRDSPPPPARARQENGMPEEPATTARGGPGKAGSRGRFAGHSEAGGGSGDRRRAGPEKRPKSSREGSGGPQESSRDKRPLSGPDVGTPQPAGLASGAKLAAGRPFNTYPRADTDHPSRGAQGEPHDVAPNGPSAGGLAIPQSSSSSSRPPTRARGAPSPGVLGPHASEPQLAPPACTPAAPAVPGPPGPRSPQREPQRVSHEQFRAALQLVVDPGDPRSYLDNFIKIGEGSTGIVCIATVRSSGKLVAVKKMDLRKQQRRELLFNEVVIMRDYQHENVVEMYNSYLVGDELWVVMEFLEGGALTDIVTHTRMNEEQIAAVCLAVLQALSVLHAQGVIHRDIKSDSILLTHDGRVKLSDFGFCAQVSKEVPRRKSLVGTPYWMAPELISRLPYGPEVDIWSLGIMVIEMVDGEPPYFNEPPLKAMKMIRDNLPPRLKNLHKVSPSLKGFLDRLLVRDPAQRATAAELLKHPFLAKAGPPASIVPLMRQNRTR

[8] = biological target: Mitogen-activated protein kinase kinase kinase kinase 4 (Homo sapiens) (UniProt O95819); experiment: Inhibition of MAP4K4 at 1 uM
Chain of Mitogen-activated protein kinase kinase kinase kinase 4 (Homo sapiens) (O95819 2-1239 limits assumed): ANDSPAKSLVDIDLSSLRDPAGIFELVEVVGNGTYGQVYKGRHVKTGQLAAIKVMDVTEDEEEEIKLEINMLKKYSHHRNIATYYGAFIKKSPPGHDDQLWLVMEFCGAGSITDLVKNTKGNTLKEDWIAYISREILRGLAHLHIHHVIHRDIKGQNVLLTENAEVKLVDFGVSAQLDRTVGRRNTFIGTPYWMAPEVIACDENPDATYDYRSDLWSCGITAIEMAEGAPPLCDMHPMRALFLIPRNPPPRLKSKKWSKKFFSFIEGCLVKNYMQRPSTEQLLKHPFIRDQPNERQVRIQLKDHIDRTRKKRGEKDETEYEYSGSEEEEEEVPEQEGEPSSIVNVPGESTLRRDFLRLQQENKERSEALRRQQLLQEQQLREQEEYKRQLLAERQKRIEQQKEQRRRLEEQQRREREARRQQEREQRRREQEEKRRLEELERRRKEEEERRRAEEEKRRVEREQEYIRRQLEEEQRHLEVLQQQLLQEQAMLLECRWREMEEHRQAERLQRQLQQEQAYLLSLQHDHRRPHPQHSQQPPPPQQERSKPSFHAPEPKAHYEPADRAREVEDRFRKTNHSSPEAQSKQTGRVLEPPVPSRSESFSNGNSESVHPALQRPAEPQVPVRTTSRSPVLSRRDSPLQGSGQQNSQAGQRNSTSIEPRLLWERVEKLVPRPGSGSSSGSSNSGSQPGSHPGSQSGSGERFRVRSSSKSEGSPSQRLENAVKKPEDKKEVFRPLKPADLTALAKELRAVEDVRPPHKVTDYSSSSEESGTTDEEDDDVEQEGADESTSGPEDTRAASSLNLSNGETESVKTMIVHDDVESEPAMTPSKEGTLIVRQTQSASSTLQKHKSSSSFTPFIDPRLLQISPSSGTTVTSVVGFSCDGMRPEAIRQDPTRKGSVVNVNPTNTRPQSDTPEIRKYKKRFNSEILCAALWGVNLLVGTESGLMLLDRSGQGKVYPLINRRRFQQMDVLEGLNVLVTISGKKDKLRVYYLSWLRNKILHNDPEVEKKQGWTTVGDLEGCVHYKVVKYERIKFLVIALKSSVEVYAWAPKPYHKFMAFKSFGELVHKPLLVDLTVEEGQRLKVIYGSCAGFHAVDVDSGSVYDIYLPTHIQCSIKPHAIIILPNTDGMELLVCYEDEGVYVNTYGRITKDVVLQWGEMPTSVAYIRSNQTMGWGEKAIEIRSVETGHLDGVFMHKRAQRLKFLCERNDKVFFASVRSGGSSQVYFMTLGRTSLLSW

[9] = biological target: RAC-alpha serine/threonine-protein kinase (Homo sapiens, UniProt P31749); experiment: Inhibition of His-tagged AKT1 using 5FAM-GRPRTSSFAEGCONH2 as substrate by fluorescence based assay
Chain of RAC-alpha serine/threonine-protein kinase (P31749 whole entry): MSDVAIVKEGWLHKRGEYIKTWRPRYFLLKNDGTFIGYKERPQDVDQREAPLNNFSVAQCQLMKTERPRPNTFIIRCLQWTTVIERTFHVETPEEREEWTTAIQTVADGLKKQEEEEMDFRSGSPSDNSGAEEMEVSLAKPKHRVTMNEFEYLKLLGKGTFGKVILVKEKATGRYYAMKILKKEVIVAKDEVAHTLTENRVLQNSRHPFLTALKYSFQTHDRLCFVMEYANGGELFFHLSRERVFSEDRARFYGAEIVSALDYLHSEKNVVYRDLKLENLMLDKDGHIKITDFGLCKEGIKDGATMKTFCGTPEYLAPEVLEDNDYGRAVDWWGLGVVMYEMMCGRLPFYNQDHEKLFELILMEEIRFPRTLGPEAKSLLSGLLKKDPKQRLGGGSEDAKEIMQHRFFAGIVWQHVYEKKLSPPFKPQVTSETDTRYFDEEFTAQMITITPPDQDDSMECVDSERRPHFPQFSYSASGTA

Chain of MAP kinase-activated protein kinase 2 (Homo sapiens) (P49137 whole entry, looked up): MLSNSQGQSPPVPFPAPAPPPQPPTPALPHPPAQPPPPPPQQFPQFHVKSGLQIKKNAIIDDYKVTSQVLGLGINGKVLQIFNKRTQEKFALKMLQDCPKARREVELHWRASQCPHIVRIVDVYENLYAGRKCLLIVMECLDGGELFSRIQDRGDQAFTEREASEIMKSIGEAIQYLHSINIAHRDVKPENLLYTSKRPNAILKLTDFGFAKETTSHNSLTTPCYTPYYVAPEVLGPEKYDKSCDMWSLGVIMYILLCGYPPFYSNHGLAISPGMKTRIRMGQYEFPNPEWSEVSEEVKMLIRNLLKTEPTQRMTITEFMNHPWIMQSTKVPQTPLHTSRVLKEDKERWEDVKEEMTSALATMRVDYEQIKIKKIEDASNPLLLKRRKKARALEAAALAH

inhibition [1]	IC50 [2]	microsomal CLint [3]	Ki [4]	Ki [5]	Papp [6]	inhibition [7]	inhibition [8]	Ki [9]	SMILES
6%	320 nM	110 µL/min/mg	1.4 nM	3600 nM	11 ×10⁻⁶ cm/s	25%	23%	1100 nM	CC(=O)N1CC[C@@H](Nc2cncc(C(=O)c3cn(C(C)C)c4ncnc(N)c34)n2)[C@H]1c1ccccc1
2%	160 nM	120 µL/min/mg	1.4 nM	10000 nM	11 ×10⁻⁶ cm/s	46%	50%	360 nM	CC(=O)N1CC[C@@H](Nc2cncc(C(=O)c3cn(C(C)C)c4ncnc(N)c34)n2)[C@H]1c1ccc(F)cc1
6%	120 nM	62 µL/min/mg	0.7 nM	890 nM	11 ×10⁻⁶ cm/s	63%	57%	170 nM	CC(C)n1cc(C(=O)c2cncc(N[C@@H]3CCN(C=O)[C@@H]3c3ccc(F)cc3)n2)c2c(N)ncnc21
